Assay outcomes from PubChem.
A selection: hits, their analogues and other compounds. The true share with any hit is near 2%.
LEDGF integ inh – blocks HIV-1 LEDGF/p75-dependent DNA integration. inhibition, % at 3.7 µM. TR-FRET IN-LEDGF/p75 DNA integration, Eu/Cy5. 370,000 tested, 0.64% active. AID 743269;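 active = inhibition above the screen-wide mean plus 3 SD, cut at about 13% in these data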;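 also: signal is the Cy5 over europium emission ratio at 671 and 618 nm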
MBD2 inh – inhibitors of human MBD2 binding to methylated oligonucleotide; Q9UBB5; TR-FRET; inhibition, % at 4.4 µM; 370,000 tested, 0.31% active; AID 686964; in the data active = inhibition above about 13%
Target sequence (Q9UBB5 whole entry, looked up): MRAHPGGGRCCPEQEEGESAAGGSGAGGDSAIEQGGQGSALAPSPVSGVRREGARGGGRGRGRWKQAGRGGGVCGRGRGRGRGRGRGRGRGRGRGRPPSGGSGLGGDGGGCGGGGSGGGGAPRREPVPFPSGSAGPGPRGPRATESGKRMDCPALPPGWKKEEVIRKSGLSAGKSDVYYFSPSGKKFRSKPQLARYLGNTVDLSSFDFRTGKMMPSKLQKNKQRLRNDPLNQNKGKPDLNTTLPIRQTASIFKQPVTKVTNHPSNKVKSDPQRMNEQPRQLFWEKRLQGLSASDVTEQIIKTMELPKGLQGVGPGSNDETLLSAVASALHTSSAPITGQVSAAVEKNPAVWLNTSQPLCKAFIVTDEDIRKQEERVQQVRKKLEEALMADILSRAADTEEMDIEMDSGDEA
UHRF1 binding – human UHRF1 methylated DNA binding inhibitors; Q96T88; AID 687016; 370,000 tested, 0.75% active; UHRF1 binding to methylated oligo, TR-FRET; inhibition, % at 4.4 µM; in the data active = inhibition above about 21%;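 also: UHRF1 SRA domain binding a hemimethylated CpG hairpin DNA probe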
ASAP1 GAP inh – ASAP1 ArfGAP inhibition. ASAP1-stimulated ARF1 GTP hydrolysis, GDP FP detection. inhibition, % at 16.5 µM. 360,000 tested, 0.19% active. Q9ULH1; in the data active = inhibition above about 25%
ARFGAP1 inhibitor – rat ARFGAP1 inhibition | Q62848 | Arfgap1-stimulated ARF1 GTP hydrolysis, GDP FP detection | inhibition, % at 16.5 µM | 360,000 tested, 0.26% active;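 active = inhibition above a per-plate limit, mean inhibition of low control wells plus 3 SD, cut at about 25% in these data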
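Material: rat Arfgap1 catalytic domain, aa 1-136; also added: human ARF1(Δ1-17)-GTP substrate; compound dosing: one concentration, 16.5 µM, DMSO 1.26%; incubation: GTP hydrolysis reaction 2 h at 25 °C; measured by: Tracer-displacement fluorescence polarization with EDTA stop, 620/688 nm; evaluation: % inhibition from polarization; repeats: one replicate per compound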
TCR CD3 inh – inhibitors of human TCR-CD3 interaction; inhibition, % at 9.4 µM; TAMRA-labeled TCR probe fluorescence, biochemical; 360,000 tested, 0.37% active; AID 651800; in the data active = inhibition above about 19%;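 also: recombinant mutant TCR 2C K166C tagged with TAMRA read by polarization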
ARFGAP1 inh conf – rat ARFGAP1 inhibition, confirmed; shares compounds with ARFGAP1 inhibitor; ARFGAP1-stimulated ARF1 GTP hydrolysis, GDP tracer FP; inhibition, % at 16.5 µM; 890 tested, 30% active; AID 651608;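 active = average inhibition over triplicates above the hit cutoff set in the earlier primary screen, cut at about 25% in these data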
A number is an active result; i = inactive; nt = no result shown.

SMILES	LEDGF integ inh	MBD2 inh	UHRF1 binding	ASAP1 GAP inh	ARFGAP1 inhibitor	TCR CD3 inh	ARFGAP1 inh conf
COC(=O)CSc1nc(C)c(C)c(C)c1C(N)=O	i	i	i	i	i	i	nt
CC(=O)Nc1ccc(S(=O)(=O)Nc2nc3ccccc3nc2Nc2cccc(O)c2)cc1	i	i	i	i	i	i	nt
O=C1CCC[C@@H]2[C@@H](Cc3ccccc3)[C@H](N3CCN(c4ccccc4)CC3)C[C@@H]3CCN1[C@@H]32	i	i	i	i	i	i	nt
O=C(N/N=C/c1ccc2c(c1)OCO2)c1ccc(NC(=O)c2ccc(F)cc2)cc1	i	i	i	i	25	i	i
NC(c1csc(Nc2cnccn2)n1)c1ccccc1Cl (configuration not stated)	i	i	i	i	i	i	nt
Oc1ccc(/C=C/c2ccc3cccc(O)c3n2)cc1Br	i	i	i	i	28	i	i
CC1CN(S(=O)(=O)c2ccc(C(=O)Nc3nccs3)cc2)CC(C)O1 (configuration not stated)	i	i	i	i	i	i	nt
CCOC(=O)c1ccc(NC(=O)c2nc[nH]c2C(=O)NCCNC(=O)c2[nH]cnc2C(=O)Nc2ccc(C(=O)OCC)cc2)cc1	i	i	i	i	i	i	nt
COc1cccc(C2C(C#N)=C(N)Oc3cc(C)oc(=O)c32)c1OC (configuration not stated)	i	i	i	i	i	i	nt
O=[N+]([O-])c1ccc(-c2cnc[nH]2)cc1	i	i	i	i	i	i	nt
CC(C)Cn1c(N)c(C(=O)CSc2nc3ncc(Cl)cc3[nH]2)c(=O)n(C)c1=O	i	i	i	i	25	i	i
COc1ccccc1/C=c1\sc2nc(-c3ccccc3OC)nn2c1=O	i	i	i	i	i	i	nt
COc1ccc(-c2cc3cc(OC)c(OC)cc3cn2)cc1	i	i	i	i	29	i	31
Cc1nn(Cc2ccccc2)c(C)c1NC(=O)CSc1nc(-c2ccccc2)nc2c1cnn2-c1ccccc1	i	i	i	i	i	i	nt
CCOc1ccc(CCN2C(=S)N([C@@H](Cc3ccc(O)cc3)CN3CCC[C@@H]3CN3C(=S)NC[C@@H]3Cc3ccc(O)cc3)C[C@@H]2Cc2ccc(O)cc2)cc1	i	i	i	i	26	i	i
COC(=O)CNC(=O)CNC1(C(=O)NCCc2c[nH]c3ccccc23)CCCCC1	i	i	i	nt	nt	nt	nt
COc1cc2c3c(c1OC)C1(C=CC(=O)C=C1)CC3N(C(C)=O)CC2 (configuration not stated)	i	i	i	i	29.4	i	i
Cc1nc2ccccc2c(=O)n1/N=C/c1cc(Br)ccc1O	i	i	i	i	i	i	nt
Cc1ccc(/C=N/N(Cc2ccccc2)c2ccccc2)o1	i	i	i	i	32.9	i	i
CCn1c(NC(=O)c2ccccc2)nc2ccccc21	i	i	i	i	i	i	nt
O=C(Nc1cccc(-c2cc3ccccc3oc2=O)c1)c1ccc(Br)o1	i	i	i	i	27	i	i
CC(C)Oc1ccc(CCC(=O)N/N=C/c2ccc3c(c2)OCO3)cc1	i	i	i	i	32	i	i
CCOC(=O)c1ccc(NC(=O)c2cc(OC)c(OC)c(OC)c2Br)cc1	i	i	i	i	i	i	nt
COCCn1cnnc1SCC(=O)Nc1sc2c(c1C#N)CCC2	i	i	i	i	i	i	nt
CCCc1cc(=O)oc2cc(OCC(=O)NCCc3c[nH]c4ccccc34)ccc12	i	i	i	i	26.1	i	i
Cc1cc(=O)oc2cc(OCc3ccc(C(=O)OCC(=O)Nc4ccccc4OC(F)F)cc3)ccc12	i	i	i	i	42	i	50
Cc1nc2ccc(NC(=O)C3CCN(S(=O)(=O)c4cccs4)CC3)cc2s1	i	i	i	i	25	i	i
CC(C)N1CCN(Cc2ccc(-c3ccccc3Cl)o2)CC1CCO (configuration not stated)	i	i	i	i	29	i	i
CN(CC(=O)Nc1ccc(Cl)cc1)C(=O)c1cc(-c2cccs2)nn1-c1ccccc1	i	i	i	i	i	i	nt
